# What was measured:
# Serine protease 1 = target: T1, Serine protease 1 (Bos taurus, UniProt P00760); test: Inhibitory activity against bovine pancreatic trypsin
# T1 sequence (P00760 whole entry): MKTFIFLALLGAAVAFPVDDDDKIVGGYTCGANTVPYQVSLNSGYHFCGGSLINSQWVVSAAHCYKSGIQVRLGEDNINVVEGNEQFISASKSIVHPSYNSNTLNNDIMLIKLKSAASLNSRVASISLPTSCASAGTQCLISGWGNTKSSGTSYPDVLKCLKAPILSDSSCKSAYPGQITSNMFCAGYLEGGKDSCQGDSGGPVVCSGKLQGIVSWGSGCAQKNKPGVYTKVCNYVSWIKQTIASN
# Outline: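 Bovine trypsin at 1 nM final, with buffer 0.05 M Tris, 0.15 M NaCl, 0.1% PEG-8000, 0.02 M CaCl2, pH 7.5, room temperature. 30 min compound preincubation, then S-2765 at 250 μM final. 405 nm read continuously for 5 min. IC50 from initial rates; apparent Ki by Cheng-Prusoff, assuming competitive kinetics.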
# Prothrombin [1] = target: T2, Prothrombin (Homo sapiens, UniProt P00734); test: Inhibition of human thrombin
# Outline: (§1)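 Preincubated with compound 30 min, then Pefachrome TH at 50 μM final. p-Nitroanilide release followed at 405 nm for 5 min. IC50 from initial velocities; apparent Ki via Cheng-Prusoff, assuming competitive inhibition.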
# Coagulation factor X = Coagulation factor X (Homo sapiens, UniProt P00742); test: Compound was evaluated for the inhibition of human Coagulation factor Xa
# Chain of Coagulation factor X (P00742 41-179 limits assumed): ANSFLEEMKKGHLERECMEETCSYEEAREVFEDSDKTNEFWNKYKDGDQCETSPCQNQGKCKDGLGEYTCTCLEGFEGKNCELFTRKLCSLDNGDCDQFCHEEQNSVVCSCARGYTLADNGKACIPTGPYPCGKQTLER
# Chain of Coagulation factor X (P00742 235-488 limits assumed): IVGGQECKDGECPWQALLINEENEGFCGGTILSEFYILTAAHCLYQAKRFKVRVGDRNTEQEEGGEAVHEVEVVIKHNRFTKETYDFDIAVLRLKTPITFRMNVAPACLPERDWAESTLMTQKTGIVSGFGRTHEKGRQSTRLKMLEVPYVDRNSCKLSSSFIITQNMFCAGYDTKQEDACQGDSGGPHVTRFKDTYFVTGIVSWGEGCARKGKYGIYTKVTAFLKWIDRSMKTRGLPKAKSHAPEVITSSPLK
# Plasminogen = Plasminogen (Homo sapiens, UniProt P00747); test: Compound was evaluated for the inhibition of plasmin
# Chain of Plasminogen (P00747 97-580 limits assumed): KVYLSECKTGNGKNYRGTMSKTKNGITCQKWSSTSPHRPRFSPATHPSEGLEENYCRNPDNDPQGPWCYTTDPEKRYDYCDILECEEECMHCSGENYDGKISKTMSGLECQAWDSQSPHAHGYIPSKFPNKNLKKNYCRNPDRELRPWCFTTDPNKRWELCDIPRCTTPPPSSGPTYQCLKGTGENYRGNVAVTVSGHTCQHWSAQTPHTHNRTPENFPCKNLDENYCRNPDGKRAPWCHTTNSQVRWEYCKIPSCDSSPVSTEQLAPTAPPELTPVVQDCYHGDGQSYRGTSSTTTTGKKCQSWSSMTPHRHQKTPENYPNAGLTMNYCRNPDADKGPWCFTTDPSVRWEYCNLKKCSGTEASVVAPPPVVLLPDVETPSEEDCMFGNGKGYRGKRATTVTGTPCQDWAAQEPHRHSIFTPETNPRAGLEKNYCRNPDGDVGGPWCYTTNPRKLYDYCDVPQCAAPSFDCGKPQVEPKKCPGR
# Chain of Plasminogen (P00747 581-810 limits assumed): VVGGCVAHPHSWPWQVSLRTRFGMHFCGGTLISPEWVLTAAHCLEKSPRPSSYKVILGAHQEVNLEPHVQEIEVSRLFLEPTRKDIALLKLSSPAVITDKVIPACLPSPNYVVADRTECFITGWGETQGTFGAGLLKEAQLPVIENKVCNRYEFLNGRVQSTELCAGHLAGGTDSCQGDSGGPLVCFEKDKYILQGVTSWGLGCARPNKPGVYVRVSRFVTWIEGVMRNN
# Outline: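 Compound preincubated 30 min, then S-2366 at 300 μM final. Continuous 405 nm read over 5 min. Initial velocities gave IC50; apparent Ki from Cheng-Prusoff, assuming competitive mechanism.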
# [2] = target: T3, Vitamin K-dependent protein C (Homo sapiens, UniProt P04070); test: Compound was evaluated for the inhibition of activated protein C (aPC)
# T3 sequence (P04070 43-197 limits assumed): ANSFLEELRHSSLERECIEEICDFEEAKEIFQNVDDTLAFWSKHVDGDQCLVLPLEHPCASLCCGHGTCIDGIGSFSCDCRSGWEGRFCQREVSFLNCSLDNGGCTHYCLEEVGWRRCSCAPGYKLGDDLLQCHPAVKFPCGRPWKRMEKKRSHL
# T3 sequence (P04070 212-461 limits assumed): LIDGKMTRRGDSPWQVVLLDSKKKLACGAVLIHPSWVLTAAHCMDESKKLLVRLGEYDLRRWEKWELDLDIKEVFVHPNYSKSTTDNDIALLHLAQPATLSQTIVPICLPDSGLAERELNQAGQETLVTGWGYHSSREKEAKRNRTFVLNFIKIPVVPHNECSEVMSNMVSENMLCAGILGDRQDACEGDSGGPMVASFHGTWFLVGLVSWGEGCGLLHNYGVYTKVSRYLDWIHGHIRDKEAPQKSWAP
# Outline: (§2)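 Human aPC, final enzyme 1 nM, in 0.05 M Tris, 0.15 M NaCl, 0.1% PEG-8000, 0.02 M CaCl2, pH 7.5. Compound preincubated with enzyme 30 min at room temperature. S-2366 at 500 μM final started the reaction. p-Nitroanilide release read continuously at 405 nm for 5 min, under 10% substrate consumed. IC50 from initial velocities; apparent Ki by Cheng-Prusoff, competitive mechanism assumed.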
# [3] = target: Tissue-type plasminogen activator (Homo sapiens, UniProt P00750); test: Compound was evaluated for the inhibition of Tissue type plasminogen activator (tissue plasminogen activator)
# Chain of Tissue-type plasminogen activator (P00750 whole entry): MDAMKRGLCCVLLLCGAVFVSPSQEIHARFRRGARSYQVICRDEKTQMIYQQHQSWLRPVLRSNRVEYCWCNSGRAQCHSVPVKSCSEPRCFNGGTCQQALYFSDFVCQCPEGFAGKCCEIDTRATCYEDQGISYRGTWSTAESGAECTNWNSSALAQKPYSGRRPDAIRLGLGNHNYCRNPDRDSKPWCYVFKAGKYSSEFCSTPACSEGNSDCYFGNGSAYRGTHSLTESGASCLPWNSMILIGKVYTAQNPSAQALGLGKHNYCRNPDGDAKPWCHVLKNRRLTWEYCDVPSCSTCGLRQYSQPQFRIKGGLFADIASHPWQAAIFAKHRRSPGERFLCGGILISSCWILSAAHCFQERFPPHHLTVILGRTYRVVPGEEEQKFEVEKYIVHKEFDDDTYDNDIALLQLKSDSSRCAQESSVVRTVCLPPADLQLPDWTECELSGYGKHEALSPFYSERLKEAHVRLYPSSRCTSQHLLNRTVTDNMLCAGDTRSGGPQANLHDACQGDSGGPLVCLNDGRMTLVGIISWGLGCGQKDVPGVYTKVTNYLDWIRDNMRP
# Outline: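 tPA, final enzyme 1 nM, in 0.05 M Tris, 0.15 M NaCl, 0.1% (w/v) BSA, pH 7.5. Preincubated 30 min with compound at room temperature, then Pefachrome-tPA at 500 μM final added. Release of p-nitroanilide monitored at 405 nm for 5 min. IC50 taken from initial rates; apparent Ki via Cheng-Prusoff, assuming competitive inhibition.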
# Prothrombin [4] = target: T2, Prothrombin; test: Compound was evaluated for the inhibition of thrombin.; outline: as §1
# [5] = target: T3, Vitamin K-dependent protein C; test: Compound was evaluated for the inhibition of Activated protein C (aPC); outline: as §2
SMILES,Ki (Serine protease 1),Ki (Prothrombin [1]),Ki (Coagulation factor X),Ki (Plasminogen),Ki [2],Ki [3],Ki (Prothrombin [4]),Ki [5]
N=C(N)c1cccc(CN2CCC[C@H](NS(=O)(=O)c3ccc4ccccc4c3)C2=O)c1,> 2.9 µM,> 4 µM,1.3 µM,,,,,
N=C(N)c1cccc(CN2CC[C@H](NS(=O)(=O)c3ccc(Oc4ccccc4)cc3)C2=O)c1,> 2.9 µM,> 4 µM,0.38 µM,,,,,
COc1cccc(-c2ccc(S(=O)(=O)N[C@H]3CCN(Cc4cccc(C(=N)N)c4)C3=O)cc2)c1,> 2.9 µM,2.5 µM,0.1 µM,,,,,
Cc1cccc(-c2ccc(S(=O)(=O)N[C@H]3CCN(Cc4cccc(C(=N)N)c4)C3=O)cc2)c1,> 2.9 µM,> 4 µM,0.12 µM,,,,,
N=C(N)c1cccc(CN2C[C@@H](NS(=O)(=O)c3ccc4ccccc4c3)CC2=O)c1,> 2.9 µM,> 4 µM,9.8 µM,,,,,
COc1ccc2ccc(S(=O)(=O)N[C@H]3CCN(Cc4coc(C(=N)N)c4)C3=O)cc2c1,> 2.9 µM,> 4 µM,0.18 µM,,,,,
N=C(N)c1cccc(CN2C[C@H](NS(=O)(=O)c3ccc4ccccc4c3)C2=O)c1,> 2.9 µM,> 4 µM,9.9 µM,,,,,
N=C(N)c1cccc(CN2CCCC[C@H](NS(=O)(=O)c3ccc4ccccc4c3)C2=O)c1,> 2.9 µM,> 4 µM,7 µM,,,,,
COc1ccc2ccc(S(=O)(=O)N(CC(=O)O)[C@H]3CCN(Cc4cccc(C(=N)N)c4)C3=O)cc2c1,> 2.9 µM,> 4 µM,0.12 µM,,,,,
N=C(N)c1cccc(CN2CC[C@H](NS(=O)(=O)c3ccc4ccccc4c3)C2)c1,> 2.9 µM,> 4 µM,> 10 µM,,,,,
N=C(N)c1cccc(CN2CC[C@H](NS(=O)(=O)c3ccc(Cc4ccccc4)cc3)C2=O)c1,> 2.9 µM,> 4 µM,1.1 µM,,,,,
COc1ccc2ccc(S(=O)(=O)N[C@H]3CCN(Cc4cccc(C(=N)N)c4)C3=O)cc2c1,,,,4.7 µM,1.2 µM,> 10 µM,,
N=C(N)c1cccc(CN2CC[C@H](NS(=O)(=O)c3cccc4ccccc34)C2=O)c1,> 2.9 µM,> 4 µM,0.75 µM,,,,,
N=C(N)c1cccc(CN2CC[C@H](NS(=O)(=O)c3ccc4cc(Cl)ccc4c3)C2=O)c1,> 2.9 µM,1.5 µM,0.07 µM,,,,,
COc1ccccc1-c1ccc(S(=O)(=O)N[C@H]2CCN(Cc3cccc(C(=N)N)c3)C2=O)cc1,> 2.9 µM,> 4 µM,0.19 µM,,,,,
N=C(N)c1cccc(CN2CC[C@H](NS(=O)(=O)c3cccc(-c4ccccc4)c3)C2=O)c1,> 2.9 µM,> 4 µM,0.44 µM,,,,,
CCOc1ccc2ccc(S(=O)(=O)N[C@H]3CCN(Cc4cccc(C(=N)N)c4)C3=O)cc2c1,> 2.9 µM,1.9 µM,0.28 µM,,,,,
COc1ccc2cc(S(=O)(=O)N[C@H]3CCN(Cc4cccc(C(=N)N)c4)C3=O)ccc2c1,> 2.9 µM,0.9 µM,1 µM,,,,,
COc1ccc2ccc(S(=O)(=O)N[C@H]3CCN(Cc4ccc(C(=N)N)s4)C3=O)cc2c1,,,0.22 µM,,,,,
COc1ccc2ccc(S(=O)(=O)N[C@H]3CCN(Cc4ccc(C(=N)N)o4)C3=O)cc2c1,> 2.9 µM,> 4 µM,0.57 µM,,,,,

# Further lines, results first:
Ki (Serine protease 1),Ki (Prothrombin [1]),Ki (Coagulation factor X),Ki (Plasminogen),Ki [2],Ki [3],Ki (Prothrombin [4]),Ki [5],SMILES
1.94 µM,0.97 µM,0.034 µM,,,,,,COc1ccc2ccc(S(=O)(=O)N(Cc3cccs3)[C@H]3CCN(Cc4cccc(C(=N)N)c4)C3=O)cc2c1
0.08 µM,0.63 µM,0.34 µM,,,,,,N=C(N)c1cccc(CNC(=O)CNS(=O)(=O)c2ccc3ccccc3c2)c1
1.94 µM,1.16 µM,0.031 µM,,,,,,COc1ccc2ccc(S(=O)(=O)N(Cc3ccccn3)[C@H]3CCN(Cc4cccc(C(=N)N)c4)C3=O)cc2c1
> 2.9 µM,> 4 µM,0.5 µM,,,,,,N=C(N)c1cccc(CN2CC[C@H](NS(=O)(=O)c3ccc4ccc(O)cc4c3)C2=O)c1
0.5 µM,1.3 µM,0.011 µM,,,,,,COc1ccc2ccc(S(=O)(=O)N[C@H]3CCN(Cc4csc(C(=N)N)c4)C3=O)cc2c1
1.6 µM,1.6 µM,0.37 µM,,,,,,CCc1ccc2ccc(S(=O)(=O)N[C@H]3CCN(Cc4cccc(C(=N)N)c4)C3=O)cc2c1
2.9 µM,> 4 µM,0.9 µM,,,,,,N=C(N)c1cccc(Cn2cc(CCc3ccc4ccccc4c3)c3ccccc32)c1
1.08 µM,0.36 µM,0.019 µM,,,,,,COc1ccc2ccc(S(=O)(=O)N(Cc3ccsc3)[C@H]3CCN(Cc4cccc(C(=N)N)c4)C3=O)cc2c1
1.39 µM,1.08 µM,0.021 µM,,,,,,COc1ccc2ccc(S(=O)(=O)N(Cc3cc[nH]n3)[C@H]3CCN(Cc4cccc(C(=N)N)c4)C3=O)cc2c1
1.4 µM,0.88 µM,0.043 µM,,,,,,CCN([C@H]1CCN(Cc2cccc(C(=N)N)c2)C1=O)S(=O)(=O)c1ccc2ccc(OC)cc2c1
2 µM,1.5 µM,0.056 µM,,,,,,COc1ccc2ccc(S(=O)(=O)N(CCC(N)=O)[C@H]3CCN(Cc4cccc(C(=N)N)c4)C3=O)cc2c1
1.5 µM,> 4 µM,0.25 µM,,,,,,CNc1ccc2ccc(S(=O)(=O)N[C@H]3CCN(Cc4cccc(C(=N)N)c4)C3=O)cc2c1
0.94 µM,2.4 µM,0.083 µM,,,,,,COc1ccc2ccc(S(=O)(=O)N[C@H]3CCN(Cc4cc(C(=N)N)cs4)C3=O)cc2c1
0.53 µM,,,4.4 µM,2.4 µM,8.6 µM,1 µM,,COc1ccc2ccc(S(=O)(=O)N(C)[C@H]3CCN(Cc4csc(C(=N)N)c4)C3=O)cc2c1
2 µM,1.2 µM,0.078 µM,,,,,,N=C(N)c1cccc(CN2CC[C@H](NS(=O)(=O)c3ccc4ccc(Cl)cc4c3)C2=O)c1
1.1 µM,1.34 µM,0.1 µM,,,,,,Cc1ccc2ccc(S(=O)(=O)N[C@H]3CCN(Cc4cccc(C(=N)N)c4)C3=O)cc2c1
2.84 µM,2.04 µM,0.11 µM,,,,,,COc1ccc2ccc(S(=O)(=O)N[C@H]3CCN(Cc4ccnc(C(=N)N)c4)C3=O)cc2c1
2.3 µM,> 4 µM,0.97 µM,,,,,,COc1ccc2ccc(S(=O)(=O)N[C@H]3CCN(Cc4ccc(C(=N)N)cc4)C3=O)cc2c1
1.8 µM,0.44 µM,0.041 µM,,,,,,COc1ccc2ccc(S(=O)(=O)N(Cc3ccccc3)[C@H]3CCN(Cc4cccc(C(=N)N)c4)C3=O)cc2c1
1 µM,1.44 µM,0.025 µM,,,,,,COc1ccc2ccc(S(=O)(=O)N(CC(N)=O)[C@H]3CCN(Cc4cccc(C(=N)N)c4)C3=O)cc2c1
1.3 µM,2.6 µM,0.12 µM,,,,,,N=C(N)c1cccc(CN2CC[C@H](NS(=O)(=O)c3ccc4ccc(N)cc4c3)C2=O)c1
2.9 µM,> 4 µM,,4.7 µM,,> 10 µM,,7 µM,N=C(N)c1cccc(CN2CC[C@H](NS(=O)(=O)c3ccc4ccccc4c3)C2=O)c1
